Experimental findings from ChEMBL document CHEMBL2380294, “Design, synthesis and biological activity of multifunctional α,β-unsaturated carbonyl scaffolds for Alzheimer's disease” (Bioorg Med Chem Lett, 2013) are described below.

Active and inactive are the calls of the source. The rule behind the calls is not given here.

Experiment [1] concerns the target T1, Amyloid-beta precursor protein (Homo sapiens, UniProt P05067). Description: Inhibition of amyloid beta (1 to 42) (unknown origin) oligomer dissociation after 16 to 18 hrs by ELISA. An outline of the steps: (§1)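 Disaggregated biotinyl-Aβ(1-42) was diluted in PBS (pH 7.5) to 33.7 nM monomer to preform oligomers. Oligomers (16.8 nM, in PBS + 0.3% Tween 20) were combined with PBS containing the compound and 1% DMSO. The mixture was shaken at 150 rpm at room temperature for 16-18 h. Remaining oligomers were captured on NeutrAvidin and measured by SA-HRP/TMB at OD450.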
(ELISA stands for enzyme-linked immunosorbent assay.)

The target in experiment [2] is T1, Amyloid-beta precursor protein. Description: Inhibition of amyloid beta (1 to 42) (unknown origin) oligomer dissociation at 50 uM after 16 to 18 hrs by ELISA. An outline of the steps: as §1
The target is the same in experiment [3]. The experiment can be described thus: Inhibition of amyloid beta (1 to 42) (unknown origin) oligomer assembly at 50 uM after 30 mins by biotinyl-streptavidin assay. An outline of the steps:
(§2)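 Biotinyl-Aβ(1-42) was dried from HFIP, disaggregated with TFA for 10 min at room temperature, and taken up in DMSO (500 nM). Monomer was mixed into PBS containing the compound and 1% DMSO at ambient temperature. After 30 min, 0.3% Tween 20 stopped assembly. Oligomers were captured on NeutrAvidin, detected with SA-HRP and TMB, and read at OD450. Solvent control = 100%.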

Experiment [4] has the same target. The experiment can be described thus: Inhibition of amyloid beta ((1 to 42) (unknown origin) oligomer assembly after 30 mins by biotinyl-streptavidin assay. An outline of the steps:
as §2

The target of experiment [5] is Cholinesterase (Homo sapiens, UniProt P06276). Description: Inhibition of BuChE (unknown origin) by Ellman method. An outline of the steps:
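Equine serum BuChE in 0.1 M phosphate buffer pH 8 with 0.34 mM DTNB, 0.02 unit/mL enzyme and 0.55 mM S-butyrylthiocholine chloride. Inhibitor concentration dependence over 0–50 μM. Percent inhibition versus no-inhibitor control used to derive IC50.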
On the technique in general: Ellman's reagent forms a yellow product with free thiols.

Experiment [6] has as its target T1, Amyloid-beta precursor protein. The experiment can be described thus: Inhibition of amyloid beta (1 to 40) (unknown origin) fibril formation assessed as shorter assemblies at 10 uM after 6 days by atomic force microscopy relative to control.
For experiment [7], the target named is Acetylcholinesterase (Homo sapiens, UniProt P22303). Description: Inhibition of AChE (unknown origin) by Ellman method.
Sequence of Acetylcholinesterase (P22303 whole entry): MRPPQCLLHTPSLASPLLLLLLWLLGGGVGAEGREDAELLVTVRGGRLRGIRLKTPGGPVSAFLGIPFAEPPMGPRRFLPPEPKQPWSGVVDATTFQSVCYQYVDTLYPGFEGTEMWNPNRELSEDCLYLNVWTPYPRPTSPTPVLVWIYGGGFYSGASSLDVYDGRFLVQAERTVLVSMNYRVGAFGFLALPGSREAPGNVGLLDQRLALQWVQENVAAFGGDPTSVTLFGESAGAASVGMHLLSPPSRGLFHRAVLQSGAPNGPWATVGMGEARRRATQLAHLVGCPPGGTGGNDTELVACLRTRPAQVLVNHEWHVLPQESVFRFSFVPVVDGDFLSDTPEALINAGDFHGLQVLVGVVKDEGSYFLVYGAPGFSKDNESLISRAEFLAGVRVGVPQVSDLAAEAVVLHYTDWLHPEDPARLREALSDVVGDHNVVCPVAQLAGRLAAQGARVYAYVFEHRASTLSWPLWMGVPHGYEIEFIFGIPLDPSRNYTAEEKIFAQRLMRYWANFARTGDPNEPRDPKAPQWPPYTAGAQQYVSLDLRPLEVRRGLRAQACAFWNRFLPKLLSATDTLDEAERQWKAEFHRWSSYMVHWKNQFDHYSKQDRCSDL

T1 sequence (P05067 whole entry): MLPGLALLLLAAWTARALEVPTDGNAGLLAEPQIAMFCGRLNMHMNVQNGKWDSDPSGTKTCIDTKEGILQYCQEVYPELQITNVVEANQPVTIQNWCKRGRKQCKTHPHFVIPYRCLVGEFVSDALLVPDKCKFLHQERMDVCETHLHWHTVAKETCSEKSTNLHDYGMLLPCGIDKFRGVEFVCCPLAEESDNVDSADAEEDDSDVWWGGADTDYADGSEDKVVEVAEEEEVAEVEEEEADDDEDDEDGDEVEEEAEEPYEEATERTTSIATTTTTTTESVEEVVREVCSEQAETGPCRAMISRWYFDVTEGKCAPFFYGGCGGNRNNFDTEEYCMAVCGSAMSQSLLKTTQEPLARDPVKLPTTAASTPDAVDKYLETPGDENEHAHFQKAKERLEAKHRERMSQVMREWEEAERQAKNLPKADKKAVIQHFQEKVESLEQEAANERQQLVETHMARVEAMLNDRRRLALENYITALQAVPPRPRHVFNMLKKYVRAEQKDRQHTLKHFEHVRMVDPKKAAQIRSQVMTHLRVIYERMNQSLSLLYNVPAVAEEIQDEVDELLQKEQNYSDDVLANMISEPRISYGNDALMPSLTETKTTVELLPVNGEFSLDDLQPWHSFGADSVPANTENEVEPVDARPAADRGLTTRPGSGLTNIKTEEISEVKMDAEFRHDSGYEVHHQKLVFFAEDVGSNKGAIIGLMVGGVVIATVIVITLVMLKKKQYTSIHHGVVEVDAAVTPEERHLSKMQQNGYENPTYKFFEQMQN
Sequence of Cholinesterase (P06276 whole entry): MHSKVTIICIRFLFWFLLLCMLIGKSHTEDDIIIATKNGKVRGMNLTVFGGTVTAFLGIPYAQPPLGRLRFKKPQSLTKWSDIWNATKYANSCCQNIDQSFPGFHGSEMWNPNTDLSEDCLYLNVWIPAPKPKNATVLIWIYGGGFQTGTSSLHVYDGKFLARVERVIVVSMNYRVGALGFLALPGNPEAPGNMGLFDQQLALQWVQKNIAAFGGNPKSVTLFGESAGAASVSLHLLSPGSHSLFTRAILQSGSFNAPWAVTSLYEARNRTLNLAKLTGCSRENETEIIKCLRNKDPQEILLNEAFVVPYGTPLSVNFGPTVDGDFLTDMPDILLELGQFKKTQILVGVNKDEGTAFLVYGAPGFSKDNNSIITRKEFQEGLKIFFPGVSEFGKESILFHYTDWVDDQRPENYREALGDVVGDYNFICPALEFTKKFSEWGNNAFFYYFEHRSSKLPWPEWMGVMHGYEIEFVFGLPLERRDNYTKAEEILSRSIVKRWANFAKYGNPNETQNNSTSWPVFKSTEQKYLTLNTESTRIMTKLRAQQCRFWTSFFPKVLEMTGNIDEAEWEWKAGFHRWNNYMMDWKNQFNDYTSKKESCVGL

As a reminder, the IC50 is the point on the concentration scale where inhibition reaches its midpoint. Broadly, the inhibition is the relative decrease from the control value, in per cent. Consider `COc1ccc2cc(C(=O)CN3CCN(c4ncccn4)CC3)c(=O)oc2c1`, for which the 50% inhibitory concentration (IC50) worked out at 4 µM in experiment [1] and 1 µM in experiment [4]. In addition, the inhibition in experiment [2] was < 95%; in experiment [3], > 65%.

With `COc1ccc2cc(C(=O)CN3CCC(c4ccccc4)CC3)c(=O)oc2c1`, the IC50 turned out to be 29 µM in experiment [1] and 14 µM in experiment [4]. The inhibition is < 95% in experiment [2] and > 65% in experiment [3].

Consider `COc1ccc2cc(C(=O)CN3CCN(c4ccccc4)CC3)c(=O)oc2c1`, for which the figures for the half-inhibitory concentration (IC50) in experiment [1] and in experiment [4] were 6.5 µM and 21 µM, respectively. Further, the inhibition was < 95% in experiment [2] and > 65% in experiment [3].

`CCN(CC)Cc1cccc(C(=O)/C=C/c2ccc(-c3ccccc3)cc2)c1` registered an IC50 in experiment [5] of 8.27 µM.

On to `COc1ccc2cc(C(=O)CN3CCN(c4ccccn4)CC3)c(=O)oc2c1`, for which the inhibition is < 95% in experiment [2] and > 65% in experiment [3].

With `COc1ccc2cc(C(=O)CN3CCOCC3)c(=O)oc2c1`, the 50% inhibitory concentration (IC50) is 5 µM in experiment [1] and 29 µM in experiment [4]. Moreover, the inhibition in experiment [2] was < 95%; in experiment [3] it was > 65%.

`COc1ccc2cc(C(=O)CN3CCC(Cc4ccccc4)CC3)c(=O)oc2c1`: the figures for the inhibition in experiment [2] and in experiment [3] were < 95% and > 65%, respectively. Moreover, inhibition in experiment [4] was half-maximal at 36 µM (IC50).

As for `COc1ccc2cc(C(=O)CN3CCN(Cc4ccccc4)CC3)c(=O)oc2c1`, the inhibition result in experiment [6] was “Active”. Moreover, the inhibition in experiment [2] was < 95%; in experiment [3], > 65%. The results for the concentration for half-maximal inhibition (IC50) in experiment [7] and in experiment [4] were 1.76 µM and 36 µM, respectively.
